From PubChem BioAssay
Values without a mark were called inactive. Results filed as inconclusive are left out. Calls of active or inactive are those of the source.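 Rule for the calls, unless noted: active = viability at or below 27.92% in each of two runs, the all-compound median minus 4 SD; inconclusive = no clear call, values can overlap the other calls; inactive = the rest.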

Assays:
[1] = OD615 S. cerevisiae growth inhibition, permissive medium, pilot counter-assay, permissive growth control for S. cerevisiae lifespan shortening project (AID 705;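 active = growth inhibition above 25% in both replicates, a cutoff set 3 SD above the mean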); conditions: OD615, 24 h, at 10 µM, hits give high values
In short: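 Material: engineered DeaD yeast; Compound: one dose 10 µM, DMSO 0.25% final; Detection: absorbance (optical density) at 615 nm; Buffer or medium: permissive raffinose/galactose medium; Timing: 24 h exposure, 30 °C.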

[2] = Restrictive medium S. cerevisiae growth inhibition, OD615, pilot screen of yeast lifespan reduction project, restrictive growth control (AID 706;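 active = growth inhibition above a set limit, 3 SD over mean compound inhibition, in both replicates, cut at about 43% in these data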;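 note: modified DeaD lifespan yeast strain shifted to restrictive glucose medium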); conditions: OD615, 48 h, at 10 µM, hits give high values
In short: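 Buffer or medium: restrictive glucose medium (CSMM-D); test system: modified S. cerevisiae; doses: single dose of 10 µM compound final, 0.25% DMSO; schedule: 48 h compound exposure at 30 °C; detection: absorbance (optical density) measured at 615 nm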

[3] = viability gain of MRP-1-high H69AR cells under doxorubicin, pilot screen, MRP-1 activator project, CellTiter-Glo, duplicate (AID 807;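 active = viability increase at or above a cutoff of the median across tested compounds plus 3 SD, cut at about 8.5% in these data, passing the limit was not always enough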;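 note: compound pretreatment 18-22 h then 72 h combined with doxorubicin; 0% = doxorubicin alone and 100% = vehicle without doxorubicin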); conditions: H69AR viability with doxorubicin, CellTiter-Glo luminescence; at 10 µM; hits give high values
[4] = growth suppression of beta-catenin knockout HCT116, pilot screen, human colon tumor cells (AID 823;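 active = cell viability at or below a set limit in both duplicate runs, the limit being the all-compound median minus 4 SD, cut at about 23% in these data, passing the limit was not always enough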;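 note: 0% = wells killed by 20 µM Hyamine and 100% = untreated DMSO cell wells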); conditions: CellTiter-Glo, 60 h, at 10 µM, hits give low values
[5] = growth suppression of PTEN-deleted HCT116, pilot screen, cell-based, HCT116 clonal line, CellTiter-Glo (AID 824); conditions: 60 h, at 10 µM, hits give low values;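 note: 0% = 20 µM Hyamine control and 100% = vehicle cell control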
[6] = inhibitors of the yeast RAM network, pilot screen, dse1pr::URA3 reporter, 5-FOA selection (AID 869;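 active = inhibition over a set limit, the all-compound mean plus 3 SD, in both replicate runs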;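 note: 0% = DMSO wells with no growth and 100% = 10 µM 1-NA-PP1 with full growth; RAM network block rescues cells from 5-FOA so hits raise OD615 growth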); conditions: S. cerevisiae dse1pr::URA3 5-FOA growth, OD615, 2 d; at 10 µM; hits give high values; strain carries analog-sensitive mutant Cbk1 kinase
[7] = RAM signaling pathway blockade in yeast – S. cerevisiae, Pdr1DBD-CYC8 efflux-inhibited sensitized strain, primary screen (AID 1298;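 active = RAM network inhibition above 8.4% in each of two replicates, 3 SD over the compound average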;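 note: 0% = DMSO untreated cells without growth and 100% = 10 µM 1-NA-PP1 full growth; higher means more yeast growth rescued from 5-FOA killing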); conditions: S. cerevisiae cbk1-as DSE1-URA3 strain, 5-FOA growth OD615, 2 d; at 50 µM; hits give high values

| SMILES | growth inhibition [1] [%] | growth inhibition [2] | viability increase [3] [%] | viability [4] | viability [5] | inhibition [6] [%] | RAM network inhibition [7] [%] |
| --- | --- | --- | --- | --- | --- | --- | --- |
| O=C(CSc1nnc(-c2cccs2)o1)N1CCCCC1 | -2.25 | 11.9% | 2.11 | 104% | 115% | 1.31 | 1.38 |
| c1cnc(N2CCSCC2)nc1 | 2.61 | 2.42% | -2.73 | 104% | 101% | 0.69 | 3.1 |
| Cc1ccc(O)c(NC(=O)CCC2CCCCC2)c1 | -1.6 | 1.04% | -3.63 | 89.4% | 84.5% | 4.25 | 4.08 |
| CCCS(=O)(=O)NCc1cn2c(C)csc2n1 | -0.385 | 17.2% | -2.28 | 102% | 92.6% | 2.58 | 5.52 |
| Cc1ccccc1NC(=O)c1ccc(S(=O)(=O)N(C)C)cc1 | -9.3 | -2.52% | 0.67 | 102% | 94% | 2.17 | 2.21 |
| CC1CCN(c2c(NCc3ccc(C(=O)NCC4COc5ccccc5O4)cc3)c(=O)c2=O)CC1 (stereo not drawn) | 2.94 | 14.3% | -2.96 | 86.2% | 96.2% | 0.785 | 4.87 |
| O=C(CSc1nc2ccccc2o1)NCc1ccco1 | -11.6 | -16% | -3.53 | 102% | 98% | 0.97 | 5.5 |
| O=C(Cn1cc2c(n1)CCCC2)NCCCN1CCCC1 | -3.79 | 4.09% | 0.07 | 105% | 99.3% | -0.37 | 1.62 |
| Cc1cc(N)n2ncc(-c3cccc(Br)c3)c2n1 | 2.1 | -6.45% | -6.91 | 75.4% | 71.8% | 0.315 | 1.65 |
| Cc1ccc(Nc2cc(C)nc3nc(C)nn23)cc1 | -3.6 | -11.9% | -3.16 | 97.4% | 95.7% | 2.35 | 3.26 |
| COC(=O)CN(c1ccccc1)S(=O)(=O)c1ccccc1 | -15.8 | -2.47% | -0.03 | 101% | 99.8% | 1.01 | 0.88 |
| O=C(NCCCN1CCCC1=O)c1ccc2c(c1)ncn2C1CCCCC1 | 0.37 | 2.91% | 1.87 | 105% | 109% | 0.03 | 10.9 |
| O=C(O)c1ccc(NS(=O)(=O)c2cccc3cccnc23)cc1 | -2.47 | 7.28% | -0.56 | 102% | 94.1% | 2.25 | 1.04 |
| CCOC(=O)C(CCC#N)(CCC#N)C(=O)OCC | -11.9 | -5.42% | -0.16 | 95.9% | 102% | 0.445 | 5.31 |
| CCCCCCN1C(=O)C(O)=C(C(C)=O)C1c1ccc(Cl)cc1 (stereo not drawn) | -6.47 | 7.25% | 0.3 | 106% | 100% | -0.245 | 8.31 |
| O=C(Nc1ccc(SC(F)F)cc1)C1=COCCO1 | -0.035 | 10.5% | 2.59 | 93.8% | 90.1% | 1.4 | 5.17 |
| COCCNC(=O)c1ccccc1NC(=O)C1COc2ccccc2O1 (stereo not drawn) | -3.84 | -0.665% | -0.74 | 95.8% | 102% | 2.8 | 4.39 |

| SMILES | growth inhibition [1] [%] | growth inhibition [2] | viability increase [3] [%] | viability [4] | viability [5] | inhibition [6] [%] | RAM network inhibition [7] [%] |
| --- | --- | --- | --- | --- | --- | --- | --- |
| C=CCSC1=C(C#N)C(c2ccc(OCC)cc2)CC(=O)N1 (stereo not drawn) | -11.9 | 15.4% | -1.8 | 94.5% | 88.2% | 1.47 | 4.8 |
| COc1ccc(S(=O)(=O)Cc2ccc(C(=O)N3CCN(c4cccc(C)c4C)CC3)o2)cc1 | -1.63 | -1.19% | -5.44 | 13% (active) | 17.6% (active) | 1.52 | 3.74 |
| CCN(CCNS(=O)(=O)c1ccc2[nH]c(=O)sc2c1)c1ccccc1 | 0.725 | 13% | -1.31 | 99% | 87.6% | 0.01 | 2.83 |
| O=C(Cn1cc2c(n1)CCCC2)NCCCN1CCN(c2ccccc2F)CC1 | -16.9 | -6.56% | -3.08 | 89.5% | 89% | 0.665 | 5.8 |
| CCCOC(=O)c1ccc(NC(=O)C2C3C=CC(O3)C2C(=O)O)cc1 (stereo not drawn) | -8.39 | -22.8% | -1.49 | 101% | 95.4% | 1.27 | 0.36 |
| CC(=O)Nc1nc2n(n1)C(c1ccccc1)C=C(c1ccccc1)N2 (stereo not drawn) | -7.58 | 4.18% | -2.94 | 99.9% | 106% | 1.06 | 1.19 |
| CC(C)N1C(=O)C2C(c3ccccc3O)NC(C)(C(=O)O)C2C1=O (stereo not drawn) | 7.56 | 5.16% | -0.38 | 101% | 104% | 0.765 | 1.54 |
| O/N=C(/Cc1ccccn1)c1ccccc1 | -1.64 | 7.06% | -1.19 | 101% | 101% | 1.97 | 0.22 |
| O=C(Cn1cnc2c(cnn2-c2ccccc2)c1=O)NC1CCCC1 | 3.55 | -3.13% | 1.03 | 99.2% | 95.8% | 1.77 | 2.38 |
| CCOC(=O)c1cn[nH]c1N | -3.76 | 10.1% | 0 | 101% | 102% | -0.235 | 0.61 |
| O=C(O)CC1Sc2ccccc2NC1=O (stereo not drawn) | -7.26 | 0.575% | -1.79 | 90.2% | 96% | 1.49 | 4.47 |
| CC(=O)N1CCc2cc(S(=O)(=O)Nc3ccccc3N3CCN(C)CC3)ccc21 | -7.73 | -1.75% | -1.49 | 94.8% | 85.8% | 1.71 | 0.62 |
| COc1cccc(-c2nnc(NC(=O)C3CCCCC3)o2)c1 | -14 | -2.06% | -3.8 | 83.5% | 85.7% | 1.85 | 1.88 |
| c1ccc(-c2csc3nnc(SCc4ccc5c(c4)OCO5)n23)cc1 | 22.1 | 64.5% (active) | -2.01 | 93.2% | 82.7% | 0.87 | 3.09 |
| CC(C)N(CCc1ccncc1)C(=O)Nc1ccc(Cl)c(Cl)c1 | -4.55 | -1.79% | -0.23 | 81.1% | 87.8% | 2.42 | 3.94 |
| CCSC1=N/C(=C\c2ccc(C(=O)O)cc2)C(=O)S1 | -3.9 | -3.52% | -2.03 | 95.4% | 100% | 1.83 | 8.27 |
| CCc1cccc(C)c1NC(=O)C1CCCO1 (stereo not drawn) | -5.15 | -1.12% | -3.29 | 87.3% | 88.1% | 0.695 | 3.57 |
